Screening results: PubChem, SRMLSC
This is one part of a sample in which hits are shown more often than they occur.
PTEN del growth – growth suppression of PTEN-null HCT116, primary screen, cell-based, CellTiter-Glo; actives 1.2% (n = 140,000); viability, % at 10 µM; HCT116 PTEN-null viability, 60 h; active compounds read low;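 active = viability at or below a set limit, 4 SD under the median of all tested compounds, cut at about 3.7% in these data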;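 also: PTEN knockout HCT116 line with beta catenin targeted HCT116 as companion control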
HCT116 bCat-KO – primary screen for growth suppressors in beta-catenin knockout HCT116 cells (colon tumor, human) | HCT116 beta-catenin knockout viability, CellTiter-Glo, 60 h; active compounds read low | viability, % at 10 µM | actives 1.5% (n = 140,000);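 active = viability at or under a set limit, the compound median less 4 SD, cut at about 6% in these data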
HUVEC prolif 384 – inhibitors of HUVEC proliferation, primary screen, cell-based, 384-well | viability, % at 10 µM (by protocol) | actives 1.1% (n = 86,000) | AID 648, 2007 | CellTiter-Glo luminescence, 72 h; active compounds read low;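 active = viability at or below 30%; inactive = viability above 30%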
Fibroblast inh – antiproliferative effect on LL 47 fibroblasts – human, LL 47 cells, CellTiter-Glo luminescence, primary screen. LL 47 human lung fibroblast viability, ATP luminescence; active compounds read low. viability, % at 10 µM. actives 1.1% (n = 85,000). AID 719, 2007;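 active = viability at or below 50% in the single dose screen; inactive = viability above 50%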;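 also: compound exposure lasted 72 h before the ATP readout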
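Assay system: human lung fibroblast line LL 47, low passage. Input: 1,150 fibroblasts seeded per well. Times: overnight cell rest, 72 h compound treatment at 37 °C. Evaluation: % viability of median cell-only signal. Technique: luminescent ATP detection, CellTiter-Glo. Control set: cell-only wells, no compound.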
H69AR growth 86K – proliferation blockers of H69AR lung cancer cells, primary screen, cell-based, human, 86K library. H69AR lung tumor viability, ATP luminescence, 72 h; active compounds read low. viability, % at 10 µM. actives 6% (n = 85,000). AID 598, 2007;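 active = viability at or below 40%; inactive = viability above 40%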;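 also: multidrug resistant small cell line overexpressing MRP-1 efflux transporter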
Numbers stand for hits; – = inactive; · = no result shown.

SMILES | PTEN del growth | HCT116 bCat-KO | HUVEC prolif 384 | Fibroblast inh | H69AR growth 86K
CCCCn1c(/N=C/c2c[nH]c3ccccc23)nc2ccccc21 | – | – | – | – | 1.9
O=C(CSc1oc(-c2ccc(F)cc2)nc1S(=O)(=O)c1ccc(F)cc1)NCC1CCCO1 (centres undefined) | – | – | – | 14 | –
O=C(N1CCN(c2ccccn2)CC1)N1c2ccccc2Sc2ccccc21 | – | – | 26 | – | 34
CC1=C(C#N)c2nc(N)c(C#N)c(C)c2/C1=C\c1ccc(C)cc1 | 1.9 | 3.2 | 4.3 | 3.3 | –
C=CCn1c(SCCCC)nc(O)cc1=O | – | – | – | – | –
COc1ccc(C(=O)Cc2cc(OC)c(OC)cc2[N+](=O)[O-])cc1 | – | – | · | · | ·
Cn1c(CCc2ccccc2)nnc1SCC(=O)N1CCCC1 | – | – | – | – | –
Cc1nc(NC2=NCN(CCc3ccccc3)CN2)nc2c(C)cccc12 | · | · | 1.7 | 32.5 | 5.5
C=CCn1c(SCC(=O)NC(=O)NCc2ccco2)nc2sc(C)c(C)c2c1=O | – | – | – | – | 11
COc1ccc(C(=O)Nc2nc3c(s2)Cc2cc(OC)ccc2-3)cc1 | – | – | – | – | –
CC(=O)Nc1sc(NC(=O)c2ccccc2)nc1-c1cccs1 | – | – | – | – | –
N/C(=N\S(=O)(=O)c1cccs1)c1ccccc1 | – | – | – | – | –
COc1ccc(Br)cc1CNc1ccc(O)cc1 | – | – | – | – | 36.3
Cc1ccc(NC(=O)c2cc(NC(=O)c3ccco3)ccc2N2CCCCC2)cc1 | – | – | – | 48 | 26
CCOc1ccc(-c2nn(-c3ccccc3)cc2/C=C2\SC(N)=NC2=O)cc1C | 0.7 | 1.1 | · | · | ·
COc1ccc(Cl)cc1C(=O)NCCN(C)C | – | – | – | – | –
Cn1nc(C(=O)Nc2c(-c3ccccc3)nc3sccn23)c2ccccc2c1=O | – | – | – | 40 | 26
Cc1cccn2c(=O)c3cc(C(=O)Nc4ccc(N(C)C)cc4)n(C)c3nc12 | · | · | – | – | –
O=C(/C=C/c1cccc(C(F)(F)F)c1)Nc1cccc(C(F)(F)F)c1 | 2.3 | 3.8 | · | · | ·
CC(C)n1cc(/C=C2\NC(=O)N(c3cccc(Cl)c3)C2=O)c2ccccc21 | – | – | – | – | 15
C=CCn1c(N)c(C(=O)NCC2CCCO2)c2nc3ccccc3nc21 (centres undefined) | – | – | – | – | –
CC(=O)/C(=N/Nc1ccc(Br)cc1)Sc1cccc2cccnc12 | – | – | · | · | ·
O=C(CN1CCCC1)Nc1ccc(-c2nc3cc(NC(=O)CN4CCCC4)ccc3o2)cc1 | 3.7 | 2.4 | – | 23 | –
Cc1nc(N2CCOCC2)nc(N2CCN(c3ccccc3)CC2)c1[N+](=O)[O-] | – | – | · | · | ·
CCOC(=O)c1cnn(-c2nc(C)nc3sc4c(c23)CCC4)c1N | · | · | – | – | –
SMILES | PTEN del growth | HCT116 bCat-KO | HUVEC prolif 384 | Fibroblast inh | H69AR growth 86K
O=C(N1CCOCC1)N1CCN(C(=O)N(c2ccccc2)c2ccccc2)CC1 | – | – | – | – | –
CC(C)n1cc(/C=N/NC(=O)COc2cccc3cccnc23)c2ccccc21 | – | – | · | · | ·
N#C/C(=C/c1ccc(-c2ccc(S(N)(=O)=O)cc2)o1)C(=O)Nc1ccccc1 | – | – | · | · | ·
CCOC(=O)c1nnn(CC(=O)N2N=C(c3ccc(Cl)cc3)CC2c2ccc(OC)cc2)c1C(=O)OCC (centres undefined) | – | – | – | – | –
N#Cc1ccsc1NC(=O)CSc1ncnc2ccccc12 | – | – | – | – | 37.6
O=C(/C=C/c1ccccc1Cl)c1ccccc(=O)c1O | 2.1 | 1.3 | · | · | ·
COc1ccc(C(NC(=O)c2c(F)c(F)c(F)c(F)c2F)c2ccccc2)cc1 (centres undefined) | 1.7 | 1.3 | · | · | ·
C=CCn1c(-c2ccc(OC)c(OC)c2)n[nH]c1=S | – | – | – | – | –
CCOC(=O)c1ccc(Nc2nnc(C(C)(C)C)c(=O)[nH]2)cc1 | – | – | – | – | 2.6
COc1cccc(C(=O)/C=C/Nc2cc(C)ccc2O)c1 | – | – | – | – | 8.9
Cn1c(SCc2c(F)cccc2Cl)nnc1-c1cccs1 | – | – | – | – | –
O=C(NCc1cccs1)c1nc2c(nnn2Cc2ccccc2Cl)c(=O)[nH]1 | – | – | 24.1 | 34.8 | –
Cc1ccccc1-c1nc(CN2CCC(C(=O)NCCCN3CC(C)CC(C)C3)CC2)c(C)o1 (centres undefined) | – | – | 14 | – | –
CS(=O)(=O)c1ccc2nc(NC3(C(F)(F)F)N=C4SCCN4C3=O)sc2c1 (centres undefined) | – | – | – | – | –
O=C1O/C(=C\c2ccccc2)c2ccccc21 | – | – | · | · | ·
CCCCNc1c2c3c(cccc3n(C)c1=O)C(=O)c1ccccc1-2 | – | – | – | – | 15.9
Nc1c(C(=O)NC2CCCCC2)c2nc3ccccc3nc2n1/N=C/c1ccco1 | · | · | – | – | 26
CCc1c(C)nc2cc(-c3ccc(OC)c(OC)c3)nn2c1N1CCC(C)CC1 | – | – | – | – | –
Cc1ccc(-c2c(C)sc(NC(=O)C3C4CCC(O4)C3C(=O)O)c2C(=O)OC(C)C)cc1 (centres undefined) | – | – | · | · | ·
Cc1cc(=O)c2n(Cc3ccccc3Cl)nc[n+]2[nH]1 | – | – | – | – | –
Cc1oc(-c2cccc(Cl)c2)nc1CN1CCC(C(=O)NCc2ccco2)CC1 | – | – | – | – | –
Cc1cc(C)nc(/N=c2/ssnc2Cl)c1 | – | – | – | – | 19.5
Cc1ccc(S(=O)(=O)N2CCCC(C(=O)Nc3ccc(NC(=O)c4ccccn4)cc3)C2)cc1 (centres undefined) | – | – | – | – | 20.6
COc1cc(N=c2ssnc2Cl)c(OC)cc1Cl | – | – | – | 44.0 | 1.1
CCN1CCc2c(C#N)c(N3CCCCC3)nc(NCc3ccccc3)c2C1 | 0.9 | 1.2 | – | – | –
SMILES | PTEN del growth | HCT116 bCat-KO | HUVEC prolif 384 | Fibroblast inh | H69AR growth 86K
CCOC(=O)c1csc(Nc2nc3ccc(F)cc3s2)n1 | – | 4.7 | · | · | ·
CCOC(=O)C1=C(Cc2ccc(OC)cc2)C(=O)c2ccccc2C1=O | – | – | – | – | 1.8
COCCn1c(=NC(=O)c2ccc(S(=O)(=O)N3CCc4ccccc4C3)cc2)sc2cc(S(N)(=O)=O)ccc21 | – | – | · | · | ·
COc1ccc(/C=C/C(=O)NCCn2c(C)cc3ccccc32)cc1OC | – | – | · | · | ·
COC(=O)c1nnn(-c2nonc2N)c1CSc1nc2ccccc2o1 | – | – | · | · | ·
O=C(NCC1CCCO1)C(=Cc1cccc([N+](=O)[O-])c1)C(=O)NCC1CCCO1 (centres undefined) | – | 5.2 | · | · | ·
COc1ccc(OC)c(/C=N/N(C)c2ccccc2)c1 | – | – | – | – | –
